Measured values from article PMC5806153 (The Journal of pediatrics, 2018).
“And” between values parts separate entries of the source, which are not always exact repeats. Identical values can stand only once. Like-named read-outs stand apart in the source and are kept apart here.

Tests used:
[1] = type: in vivo, human; details: for half-life / Cmax / AUC(0-t) / AUC(0-inf): human, plasma; for AUC(0-t): Uncorrected AUC0-last; for AUC(0-t) / AUC(0-inf) / % AUC0-∞ extrapolated from AUC0-last / AUC0-∞ corrected for TBW-normalized dose / CL/F normalized to TBW / Cmax corrected for LBW-normalized dose / Cmax corrected for TBW-normalized dose / Vd/F normalized to TBW: mean ± SD; for AUC(0-inf): Uncorrected AUC0-∞; for tlag: median (range)
Procedure, shortened: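 Fasted obese children 6–17 y, CYP2C19-genotyped (*2, *3, *4, *17; classed EM/IM/PM), received a single oral dose of ~1.2 mg/kg LBW. Catheter blood was drawn predose, half-hourly 0.5–4 h, and at 6 and 8 h, plus 12 h for PMs. Parent and sulfone metabolite were measured by validated LC-MS/MS in duplicate, using the mean. Noncompartmental analysis: λz from ≥3 terminal points, linear trapezoidal AUC, AUCinf = AUClast + CT/λz; Cmax and AUC corrected to 1 mg/kg TBW or LBW dose.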

[2] = Safety and tolerability; type: in vivo, human
[3] = historical nonobese peers, mean ± SD, ref Ward et al.[22], cited from earlier work
[4] = both, oral, obese, age 6–11 y (n = 18)
[5] = both, oral, obese, age 12–17 y (n = 21)
[6] = non-PMs, Morbidly obese (BMI >99%), mean (SD)
[7] = non-PMs, obesity status Obese (BMI ≥95%), mean (SD)
[8] = obese non-PMs, ALT High (>Q3), mean (SD)
[9] = obese non-PMs, ALT Low (<Q1), mean (SD)
[10] = obese non-PMs, AST High (>Q3), mean (SD)
[11] = obese non-PMs, AST Low (<Q1), mean (SD)
[12] = obese non-PMs, Female, mean (SD)
[13] = obese non-PMs, Waist:hip ratio High (>Q3), mean (SD)
[14] = obese non-PMs, Waist:hip ratio Low (<Q1), mean (SD)
[15] = obese, 2C19 genotype EM, mean (SD)
[16] = obese, 2C19 genotype IM, mean (SD)
[17] = obese, age 6–11 y, non-PMs, mean, SD

COc1ccnc(C[S+]([O-])c2nc3ccc(OC(F)F)cc3[nH]2)c1OC (stereo not drawn) [pantoprazole]
half-life ([1]; both, im, t1/2, obese, 2C19 genotype IM, mean (SD)): 63 min
Cmax ([1]; both, oral): 4100 ± 1180 ng/mL
AUC(0-t) [1, 4]: 6170 ± 2170 ng·h/mL
AUC(0-t) [1, 5]: 7470 ± 2800 ng·h/mL
AUC(0-inf) [1, 4]: 6260 ± 2260 ng·h/mL
AUC(0-inf) [1, 5]: 7690 ± 3450 ng·h/mL
half-life ([1]; both, oral, t1/2, non-PMs, Morbidly obese (BMI >99%), mean (SD)): 61.8 min
half-life ([1]; both, oral, t1/2, non-PMs, obesity status Obese (BMI ≥95%), mean (SD)): 58.2 min
half-life ([1]; both, oral, t1/2, obese non-PMs, ALT High (>Q3), mean (SD)): 57.6 min
half-life ([1]; both, oral, t1/2, obese non-PMs, ALT Low (<Q1), mean (SD)): 58.2 min
half-life ([1]; both, oral, t1/2, obese non-PMs, AST High (>Q3), mean (SD)): 51 min
half-life ([1]; both, oral, t1/2, obese non-PMs, AST Low (<Q1), mean (SD)): 63.6 min
half-life ([1]; both, oral, t1/2, obese, 2C19 genotype EM, mean (SD)): 57 min
half-life ([1]; both, oral, t1/2, obese, age 12–17 y, mean, SD): 64.8 ± 15.6 min
Cmax ([1]; both, po): 4270 ± 1430 ng/mL
half-life ([1]; female, oral, t1/2, obese non-PMs, mean (SD)): 61.8 min
half-life ([1]; male, oral, t1/2, obese non-PMs, mean (SD)): 57 min
AUC0-∞ corrected for LBW-normalized dose [1, 6]: 6.17 (1.89) mcg*h/mL/1 mg/kg LBW
CL/F normalized by LBW [1, 6]: 0.18 (0.06) L/h/kg LBW
Vd/F normalized by LBW [1, 6]: 0.25 (0.05) L/kg LBW
AUC0-∞ corrected for LBW-normalized dose [1, 7]: 6.36 (2.97) mcg*h/mL/1 mg/kg LBW
CL/F normalized by LBW [1, 7]: 0.20 (0.11) L/h/kg LBW
Vd/F normalized by LBW [1, 7]: 0.25 (0.09) L/kg LBW
AUC0-∞ corrected for LBW-normalized dose [1, 8]: 6.12 (2.08) mcg*h/mL/1 mg/kg LBW
CL/F normalized by LBW [1, 8]: 0.18 (0.07) L/h/kg LBW
Vd/F normalized by LBW [1, 8]: 0.25 (0.09) L/kg LBW
AUC0-∞ corrected for LBW-normalized dose [1, 9]: 5.75 (1.97) mcg*h/mL/1 mg/kg LBW
CL/F normalized by LBW [1, 9]: 0.19 (0.06) L/h/kg LBW
Vd/F normalized by LBW [1, 9]: 0.25 (0.04) L/kg LBW
AUC0-∞ corrected for LBW-normalized dose [1, 10]: 5.66 (1.40) mcg*h/mL/1 mg/kg LBW
CL/F normalized by LBW [1, 10]: 0.19 (0.06) L/h/kg LBW
Vd/F normalized by LBW [1, 10]: 0.23 (0.05) L/kg LBW
AUC0-∞ corrected for LBW-normalized dose [1, 11]: 6.04 (1.97) mcg*h/mL/1 mg/kg LBW
CL/F normalized by LBW [1, 11]: 0.19 (0.09) L/h/kg LBW
Vd/F normalized by LBW [1, 11]: 0.27 (0.06) L/kg LBW
Vd/F normalized by LBW ([1]; obese non-PMs, Female (n = 18), mean (SD)): 0.28 (0.08) L/kg LBW
Vd/F normalized by LBW ([1]; obese non-PMs, Female (n = 18), mean (SD), listed as Pantoprazole): 0.28 [0.08] L/kg LBW
AUC0-∞ corrected for LBW-normalized dose [1, 12]: 6.03 (3.20) mcg*h/mL/1 mg/kg LBW
CL/F normalized by LBW [1, 12]: 0.21 (0.11) L/h/kg LBW
Vd/F normalized by LBW ([1]; obese non-PMs, Male (n = 17), mean (SD)): 0.22 (0.06) L/kg LBW
Vd/F normalized by LBW ([1]; obese non-PMs, Male (n = 17), mean (SD), listed as Pantoprazole): 0.22 [0.06] L/kg LBW
AUC0-∞ corrected for LBW-normalized dose ([1]; obese non-PMs, Male, mean (SD)): 6.57 (1.88) mcg*h/mL/1 mg/kg LBW
CL/F normalized by LBW ([1]; obese non-PMs, Male, mean (SD)): 0.17 (0.06) L/h/kg LBW
AUC0-∞ corrected for LBW-normalized dose [1, 13]: 6.63 (3.57) mcg*h/mL/1 mg/kg LBW
CL/F normalized by LBW [1, 13]: 0.20 (0.13) L/h/kg LBW
Vd/F normalized by LBW [1, 13]: 0.24 (0.09) L/kg LBW
AUC0-∞ corrected for LBW-normalized dose [1, 14]: 5.76 (2.31) mcg*h/mL/1 mg/kg LBW
CL/F normalized by LBW [1, 14]: 0.20 (0.09) L/h/kg LBW
Vd/F normalized by LBW [1, 14]: 0.28 (0.08) L/kg LBW
AUC0-∞ corrected for LBW-normalized dose [1, 15]: 5.09 (1.81) mcg*h/mL/1 mg/kg LBW
CL/F normalized by LBW [1, 15]: 0.23 (0.10) L/h/kg LBW
Vd/F normalized by LBW [1, 15]: 0.29 (0.07) L/kg LBW
AUC0-∞ corrected for LBW-normalized dose [1, 16]: 7.90 (2.72) mcg*h/mL/1 mg/kg LBW
CL/F normalized by LBW [1, 16]: 0.14 (0.05) L/h/kg LBW
Vd/F normalized by LBW [1, 16]: 0.20 (0.04) L/kg LBW
tlag ([1]; obese, age 6–11 y (n = 18), single oral dose): 1.5 (1.0–3) h
% AUC0-∞ extrapolated from AUC0-last ([1]; obese, age 6–11 y (n = 18)): 1.2 ± 1.6%
AUC0-∞ corrected for TBW-normalized dose ([1]; obese, age 6–11 y (n = 18)): 8.87 ± 4.00 mcg*h/mL/1 mg/kg TBW
CL/F normalized to TBW ([1]; obese, age 6–11 y (n = 18)): 0.14 ± 0.07 L/h/kg TBW
Cmax corrected for LBW-normalized dose ([1]; obese, age 6–11 y (n = 18)): 3.87 ± 1.39 mcg/mL/1 mg/kg LBW
Cmax corrected for TBW-normalized dose ([1]; obese, age 6–11 y (n = 18)): 5.99 ± 2.13 mcg/mL/1 mg/kg TBW
Vd/F normalized to TBW ([1]; obese, age 6–11 y (n = 18)): 0.16 ± 0.05 L/kg TBW
AUC0-∞ corrected for LBW-normalized dose [1, 17]: 5.73 ± 2.48 mcg*h/mL/1 mg/kg LBW and 5.73 (2.48) mcg*h/mL/1 mg/kg LBW
CL/F normalized to LBW [1, 17]: 0.21 ± 0.11 L/h/kg LBW and 0.21 (0.11) L/h/kg LBW
Vd/F normalized to LBW [1, 17]: 0.25 ± 0.09 L/kg LBW and 0.25 (0.09) L/kg LBW
% AUC0-∞ extrapolated from AUC0-last ([1]; obese, age 12–17 y (n = 21)): 2.5 ± 3.3%
AUC0-∞ corrected for TBW-normalized dose ([1]; obese, age 12–17 y (n = 21)): 11.56 ± 4.81 mcg*h/mL/1 mg/kg TBW
CL/F normalized to TBW ([1]; obese, age 12–17 y (n = 21)): 0.10 ± 0.04 L/h/kg TBW
Cmax corrected for LBW-normalized dose ([1]; obese, age 12–17 y (n = 21)): 3.7 ± 0.99 mcg/mL/1 mg/kg LBW
Cmax corrected for TBW-normalized dose ([1]; obese, age 12–17 y (n = 21)): 6.23 ± 1.73 mcg/mL/1 mg/kg TBW
Vd/F normalized to TBW ([1]; obese, age 12–17 y (n = 21)): 0.14 ± 0.04 L/kg TBW
tlag ([1]; obese, age 12–17 y (n = 21)): 2.0 (1.0–8.0) h
AUC0-∞ corrected for LBW-normalized dose ([1]; obese, age 12–17 y, mean, SD): 6.82 ± 2.70 mcg*h/mL/1 mg/kg LBW and 6.82 (2.70) mcg*h/mL/1 mg/kg LBW
CL/F normalized to LBW ([1]; obese, age 12–17 y, mean, SD): 0.17 ± 0.06 L/h/kg LBW and 0.17 (0.06) L/h/kg LBW
Vd/F normalized to LBW ([1]; obese, age 12–17 y, mean, SD): 0.25 ± 0.07 L/kg LBW and 0.25 (0.07) L/kg LBW
AUC0-∞, PM relative to all the non-PMs ([1]; only CYP2C19 PM vs non-PMs, higher): greater than 2 fold
Study participants with AEs ([2]; 7 of the 41 study participants, nine AEs, single oral dose): 17%
Serious AEs ([2]; 41 participants, single oral dose, follow-up day 10–13): No serious AEs
Severity of AEs ([2]; all AEs): mild
AEs considered related to study drug ([2]; two AEs (headache and hiccups)): 5%
AUC0-∞ corrected for TBW-normalized dose ([3]; age 6–11 y (n = 13)): 3.1 ± 1.4 mcg*h/mL/1 mg/kg TBW
CL/F normalized to TBW ([3]; age 6–11 y (n = 13)): 0.40 ± 0.22 L/h/kg TBW
Cmax corrected for TBW-normalized dose ([3]; age 6–11 y (n = 13)): 2.1 ± 1.1 mcg/mL/1 mg/kg TBW
Uncorrected AUC0-∞ ([3]; age 6–11 y (n = 13)): 3800 ± 1800 ng·h/mL
Vd/F normalized to TBW ([3]; age 6–11 y (n = 13)): 0.40 ± 0.27 L/kg TBW
t1/2 ([3]; age 6–11 y (n = 13)): 42 ± 12 min
AUC0-∞ corrected for TBW-normalized dose ([3]; age 12–17 y (n = 11)): 6.9 ± 3.4 mcg*h/mL/1 mg/kg TBW
CL/F normalized to TBW ([3]; age 12–17 y (n = 11)): 0.18 ± 0.08 L/h/kg TBW
Cmax corrected for TBW-normalized dose ([3]; age 12–17 y (n = 11)): 3.7 ± 1.8 mcg/mL/1 mg/kg TBW
Uncorrected AUC0-∞ ([3]; age 12–17 y (n = 11)): 4300 ± 3100 ng·h/mL
Uncorrected Cmax ([3]; age 12–17 y (n = 11)): 2200 ± 1400 ng/mL
Vd/F normalized to TBW ([3]; age 12–17 y (n = 11)): 0.21 ± 0.06 L/kg TBW
t1/2 ([3]; age 12–17 y (n = 11)): 54 ± 18 min
